Assay results of several laboratories.
Compare with care: the assays were run in different laboratories.
Target: Mitogen-activated protein kinase kinase kinase 12 (MAP3K12, Homo sapiens, UniProt Q12852)
Sequence (Q12852 1-859, as in one of the studies): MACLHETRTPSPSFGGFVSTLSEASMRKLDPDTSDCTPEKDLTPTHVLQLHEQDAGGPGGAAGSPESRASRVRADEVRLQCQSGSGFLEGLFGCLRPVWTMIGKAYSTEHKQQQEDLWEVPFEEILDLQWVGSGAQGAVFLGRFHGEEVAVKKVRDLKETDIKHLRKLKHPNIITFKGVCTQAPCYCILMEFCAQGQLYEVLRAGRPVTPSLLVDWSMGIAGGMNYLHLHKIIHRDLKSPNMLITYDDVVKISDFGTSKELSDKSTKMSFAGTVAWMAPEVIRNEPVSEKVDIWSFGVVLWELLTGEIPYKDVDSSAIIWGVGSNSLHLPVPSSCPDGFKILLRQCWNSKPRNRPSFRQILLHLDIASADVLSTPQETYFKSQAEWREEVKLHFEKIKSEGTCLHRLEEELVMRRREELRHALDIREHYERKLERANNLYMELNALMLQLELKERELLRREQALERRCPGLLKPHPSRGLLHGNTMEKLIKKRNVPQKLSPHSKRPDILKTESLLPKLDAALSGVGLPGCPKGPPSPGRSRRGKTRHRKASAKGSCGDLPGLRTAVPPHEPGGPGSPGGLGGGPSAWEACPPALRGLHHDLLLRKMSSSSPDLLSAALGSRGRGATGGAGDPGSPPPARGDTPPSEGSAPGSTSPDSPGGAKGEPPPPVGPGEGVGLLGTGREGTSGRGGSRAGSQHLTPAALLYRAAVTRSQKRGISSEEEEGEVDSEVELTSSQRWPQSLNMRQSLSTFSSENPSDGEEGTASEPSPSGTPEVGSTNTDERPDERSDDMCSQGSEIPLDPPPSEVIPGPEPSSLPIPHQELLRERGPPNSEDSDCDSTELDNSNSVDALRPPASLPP

N[C@@H]1CCN(c2nccc(-c3cnn4ncccc34)n2)C1 has a remaining binding of 100% (binding; 1 µM).
The remaining signal of Nc1ncnc2occ(-c3ccc(NC(=O)Nc4cc(C(F)(F)F)ccc4F)cc3)c12 is reported as 17% (cell-free assay, inhibitor; 20 µM).
For CC(C)(O)[C@H]1CC[C@H](Nc2ccc3ncc(-c4cccc(C(F)(F)F)c4)n3n2)CC1, the remaining activity was 73% (enzyme activity, inhibitor; 1 µM).
COc1ccnn2ncc(-c3ccnc(N(C)C)n3)c12 has a remaining binding of 97% (binding; 1 µM).
With CC/C(=N\NC(=O)NCc1cccc(O)c1)c1ccc(O)c(C)c1O the inhibition was 0.4% (enzyme activity, inhibitor; 0.1 µM).
With O=C(Nc1cnn(-c2csc(C(=O)NC3COC3)c2)c1)Nc1ccccc1Cl the remaining activity was 96.5% (enzyme activity, inhibitor; 5 µM).
The remaining binding of O=C(Nc1cccnn1)N1CCC(=Cc2cccc(Oc3ccc(C(F)(F)F)cn3)c2)CC1 is reported as 100% (cell-free assay, competition with immobilised ligand; 1 µM).
For Cc1ccc(C(=O)Nc2ccc(CN3CCN(C)CC3)c(C(F)(F)F)c2)cc1C#Cc1cnc2cccnn12, the remaining activity was 76% (enzyme activity, inhibitor; 23.5 nM).
For COc1ccc2cc(OCC3(C(=O)O)CN(C(=O)c4ccc(F)cc4)C3)ccc2c1, the remaining binding was 97% (cell-free assay, competition with immobilised ligand; 1 µM).
With O=C(Nc1cnn(-c2csc(C(=O)NC3COC3)c2)c1)Nc1c(F)cccc1Cl the remaining activity was 82.2% (enzyme activity, inhibitor; 5 µM).
